Active and inactive are the calls of the source. The rule behind the calls is not given here.
Columns and labels:
Cholinesterase = Cholinesterase (Homo sapiens, UniProt P06276); test: Inhibition of human serum BuChE using butyrylthiocholine iodide as substrate preincubated for 20 mins prior to substrate addition by Ellman's method
Procedure, shortened: (§1)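 Ellman method with acetylthiocholine iodide (AChE) or butyrylthiocholine iodide (BuChE) as substrate. Enzyme and inhibitor preincubated 20 min at 37 °C before substrate addition. Blanks without enzyme corrected for non-enzymatic hydrolysis. Five inhibitor concentrations giving 20-80% inhibition. IC50 from linear regression of % inhibition vs log final concentration. Mean of two or three independent measurements, each in triplicate.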

Acetylcholinesterase [1] = target: T1, Acetylcholinesterase (Homo sapiens, UniProt P22303); test: Inhibition of human recombinant AChE using acetylthiocholine iodide as substrate preincubated for 20 mins prior to substrate addition by Ellman's method; procedure, shortened: as §1
Acetylcholinesterase [2] = target: T1, Acetylcholinesterase; test: Pseudo-irreversible inhibition of human recombinant AChE using acetylthiocholine iodide as substrate preincubated for 20 mins prior to substrate addition by Ellman's method
Acetylcholinesterase [3] = target: T1, Acetylcholinesterase; test: Ratio of rivastigmine IC50 to compound IC50 for human recombinant AChE
[4] = Inhibition of amyloid beta (25 to 35) fibril formation at 10 uM incubated up to 6 hrs by UV-Vis spectrophotometric analysis
Procedure, shortened: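 Aβ25-35 at 100 μM final, in 10 mM phosphate buffer pH 7.2, sonicated 1 min on addition. Compound added in MeOH at 10 μM final, with curcumin reference alongside. Polymerization followed by UV-vis at 190-380 nm over 0-6 h. Spectra of compound alone were subtracted. At least three independent runs.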

SH-SY5Y [5] = test: Neuroprotective activity in human SH-SY5Y cells assessed as inhibition of amyloid beta (25 to 35)-induced cytotoxicity at 30 uM after 3 hrs by MTT assay; assay type: functional
Procedure, shortened: (§2)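 SH-SY5Y cells in DMEM with 10% FBS were seeded at 3 × 10⁴/well for 24 h. They were exposed for 3 h at 37 °C to HFIP-pretreated unaggregated Aβ25-35 with or without compound (1–30 range). Viability was read by MTT (5 mg/mL, 2 h; isopropanol; 570/690 nm) as % of untreated control. Percentage protection is given at the highest concentration. Mean ± SD of at least two experiments.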

SH-SY5Y [6] = test: Neuroprotective activity in human SH-SY5Y cells assessed as inhibition of amyloid beta (25 to 35)-induced cytotoxicity after 3 hrs by MTT assay; assay type: functional, cell-based; procedure, shortened: as §2
[7] = target: Amyloid-beta precursor protein (Homo sapiens) (UniProt P05067); test: Inhibition of amyloid beta (25 to 35) binding to plasma membrane surface of human Sh-SY5Y cells at 30 uM after 30 mins by congo red-based spectrophotometry; assay type: cell-based
Procedure, shortened: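 SH-SY5Y cells were seeded at 5 × 10³/well for 24 h, then given fresh medium with Aβ25-35 and compound for 10, 20 and 30 min. After two PBS washes, bound peptide was stained with Congo red in PBS for 20 min. Absorbance was read at 540 nm and expressed as % of untreated cells.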

SH-SY5Y [8] = test: Neuroprotective effect in human SH-SY5Y cells assessed as inhibition of amyloid beta (25 to 35)-induced ROS production at 30 uM after 3 hrs by DHE-based fluorimetric analysis; assay type: functional, cell-based
Procedure, shortened: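 SH-SY5Y cells were seeded at 1 × 10⁴/well on culture slides for 24 h and treated with Aβ25-35 with or without compound for 3 h. ROS was measured with DHE loaded for 15 min in the dark, then 1 h in serum-free DMEM at 37 °C. Fluorescence microscopy covered four random fields of 50–100 cells each, scored as densitometry per cell versus untreated cells. Mean ± SD of three experiments.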

Cannabinoid receptor 1 [9] = target: T2, Cannabinoid receptor 1 (Homo sapiens, UniProt P21554); test: Displacement of [3H]CP-55940 from human recombinant CB1 receptor expressed in HEK293 cells after 90 mins; assay type: cell-based
Procedure, shortened: (§3)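 Membranes from HEK-293 cells stably expressing human recombinant CB1 (Bmax 2.5 pmol/mg) or CB2 (Bmax 4.7 pmol/mg). Incubated with [3H]-CP-55,940 (CB1 0.14 nM, Kd 0.18 nM; CB2 0.084 nM, Kd 0.31 nM) and increasing compound concentrations for 90 min at 30 °C. Non-specific binding defined with 10 […] 55212-2. IC50 by non-linear regression, converted to Ki by Cheng-Prusoff. Means of at least n = 3.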

Cannabinoid receptor 2 [10] = target: T3, Cannabinoid receptor 2 (Homo sapiens, UniProt P34972); test: Displacement of [3H]CP-55940 from human recombinant CB2 receptor expressed in HEK293 cells after 90 mins; assay type: cell-based; procedure, shortened: as §3
[11] = Inhibition of amyloid beta (25 to 35) fibril formation incubated up to 6 hrs by UV-Vis spectrophotometric analysis
Procedure, shortened: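 Aβ25-35, sonicated 1 min, was mixed in 10 mM phosphate buffer (pH 7.2) with compound added in MeOH, on ice. Polymerization was followed by UV-visible spectroscopy at 190–380 nm over 0–6 h. Compound-alone spectra were subtracted, and peptide-alone and curcumin controls were run in parallel. IC50 (0.1–50 range) came from a sigmoidal least-squares fit. At least three independent runs.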

Cannabinoid receptor 1 [12] = target: T2, Cannabinoid receptor 1; test: Displacement of [3H]CP-55940 from human recombinant CB1 receptor expressed in HEK293 cells at 10 uM after 90 mins; assay type: cell-based
Procedure, shortened: (§4)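 Membranes from HEK-293 cells stably expressing human recombinant CB1 or CB2 were incubated with [³H]-CP-55,940 (0.14 nM for CB1; 0.084 nM for CB2) plus test compound for 90 min at 30 °C. Non-specific binding was defined with WIN 55212-2. Percent displacement of bound radioligand at the maximum tested concentration is reported. At least n = 3 experiments.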

Cannabinoid receptor 2 [13] = target: T3, Cannabinoid receptor 2; test: Displacement of [3H]CP-55940 from human recombinant CB2 receptor expressed in HEK293 cells at 10 uM after 90 mins; assay type: cell-based
Cannabinoid receptor 1 [14] = target: T2, Cannabinoid receptor 1; test: Displacement of [3H]CP-55940 from human recombinant CB1 receptor expressed in HEK293 cells at 25 uM after 90 mins; assay type: cell-based; procedure, shortened: as §4
Cannabinoid receptor 2 [15] = target: T3, Cannabinoid receptor 2; test: Displacement of [3H]CP-55940 from human recombinant CB2 receptor expressed in HEK293 cells at 25 uM after 90 mins; assay type: cell-based; procedure, shortened: as §4
[16] = Ratio of curcumin IC50 to compound IC50 for amyloid beta (25 to 35)

Sequence of Cholinesterase (P06276 whole entry): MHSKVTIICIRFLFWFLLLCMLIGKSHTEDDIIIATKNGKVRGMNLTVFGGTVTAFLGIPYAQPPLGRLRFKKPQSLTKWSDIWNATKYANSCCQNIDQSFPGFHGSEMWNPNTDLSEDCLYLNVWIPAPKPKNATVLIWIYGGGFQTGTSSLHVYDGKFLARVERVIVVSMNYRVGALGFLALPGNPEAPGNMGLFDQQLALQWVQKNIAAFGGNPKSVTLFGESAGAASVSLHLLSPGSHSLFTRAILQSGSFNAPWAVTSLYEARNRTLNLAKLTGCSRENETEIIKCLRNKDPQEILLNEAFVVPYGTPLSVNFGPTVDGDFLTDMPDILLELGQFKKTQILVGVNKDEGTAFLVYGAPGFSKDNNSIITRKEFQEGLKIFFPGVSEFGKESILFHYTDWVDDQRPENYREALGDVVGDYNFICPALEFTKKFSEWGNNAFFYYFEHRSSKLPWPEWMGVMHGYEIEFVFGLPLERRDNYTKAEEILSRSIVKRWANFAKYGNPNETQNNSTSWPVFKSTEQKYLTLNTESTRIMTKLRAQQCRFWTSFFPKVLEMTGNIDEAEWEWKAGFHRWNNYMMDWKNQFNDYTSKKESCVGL
T3 sequence (P34972 whole entry): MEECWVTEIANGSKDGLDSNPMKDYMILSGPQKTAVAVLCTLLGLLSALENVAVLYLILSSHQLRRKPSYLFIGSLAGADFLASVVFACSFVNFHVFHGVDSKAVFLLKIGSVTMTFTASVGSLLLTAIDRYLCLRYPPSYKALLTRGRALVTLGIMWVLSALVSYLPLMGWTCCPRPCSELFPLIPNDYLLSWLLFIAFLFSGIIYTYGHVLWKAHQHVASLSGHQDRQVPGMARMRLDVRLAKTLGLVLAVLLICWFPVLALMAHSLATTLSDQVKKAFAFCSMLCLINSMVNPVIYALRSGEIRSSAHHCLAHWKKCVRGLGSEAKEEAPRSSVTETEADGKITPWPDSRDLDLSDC
T2 sequence (P21554 whole entry): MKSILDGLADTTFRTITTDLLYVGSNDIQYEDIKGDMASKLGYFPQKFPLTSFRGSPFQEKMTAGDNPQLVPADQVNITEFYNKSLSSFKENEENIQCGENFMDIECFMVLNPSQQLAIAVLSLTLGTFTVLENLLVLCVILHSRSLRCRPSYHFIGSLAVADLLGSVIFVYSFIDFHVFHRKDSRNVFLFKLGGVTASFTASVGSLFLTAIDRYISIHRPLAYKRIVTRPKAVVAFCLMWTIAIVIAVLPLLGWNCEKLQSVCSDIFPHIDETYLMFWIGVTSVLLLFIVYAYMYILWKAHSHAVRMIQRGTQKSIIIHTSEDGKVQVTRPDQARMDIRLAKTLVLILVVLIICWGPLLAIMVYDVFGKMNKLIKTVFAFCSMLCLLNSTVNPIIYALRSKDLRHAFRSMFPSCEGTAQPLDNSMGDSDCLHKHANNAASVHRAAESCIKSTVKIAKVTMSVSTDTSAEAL
Sequence of Amyloid-beta precursor protein (Homo sapiens) (P05067 whole entry): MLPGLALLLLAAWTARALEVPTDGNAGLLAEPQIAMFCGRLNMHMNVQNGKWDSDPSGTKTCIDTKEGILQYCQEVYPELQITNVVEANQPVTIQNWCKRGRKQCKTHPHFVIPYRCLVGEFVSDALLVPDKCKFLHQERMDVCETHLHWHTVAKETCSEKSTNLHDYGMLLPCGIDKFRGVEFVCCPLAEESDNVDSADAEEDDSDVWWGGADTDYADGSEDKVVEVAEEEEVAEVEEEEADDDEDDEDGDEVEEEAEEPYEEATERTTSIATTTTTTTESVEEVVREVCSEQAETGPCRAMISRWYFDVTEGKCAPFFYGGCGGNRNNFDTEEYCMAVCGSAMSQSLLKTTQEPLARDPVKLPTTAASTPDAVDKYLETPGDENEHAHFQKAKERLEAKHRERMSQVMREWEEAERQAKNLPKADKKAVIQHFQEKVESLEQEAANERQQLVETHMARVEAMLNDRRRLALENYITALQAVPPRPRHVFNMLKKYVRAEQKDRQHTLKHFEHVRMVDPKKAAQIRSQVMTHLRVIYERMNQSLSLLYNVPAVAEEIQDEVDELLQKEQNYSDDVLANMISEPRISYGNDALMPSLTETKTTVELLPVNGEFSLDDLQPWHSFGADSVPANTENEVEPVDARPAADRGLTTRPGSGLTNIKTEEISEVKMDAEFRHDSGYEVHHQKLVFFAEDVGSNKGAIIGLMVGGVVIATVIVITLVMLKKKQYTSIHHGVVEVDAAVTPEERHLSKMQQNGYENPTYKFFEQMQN
T1 sequence (P22303 whole entry): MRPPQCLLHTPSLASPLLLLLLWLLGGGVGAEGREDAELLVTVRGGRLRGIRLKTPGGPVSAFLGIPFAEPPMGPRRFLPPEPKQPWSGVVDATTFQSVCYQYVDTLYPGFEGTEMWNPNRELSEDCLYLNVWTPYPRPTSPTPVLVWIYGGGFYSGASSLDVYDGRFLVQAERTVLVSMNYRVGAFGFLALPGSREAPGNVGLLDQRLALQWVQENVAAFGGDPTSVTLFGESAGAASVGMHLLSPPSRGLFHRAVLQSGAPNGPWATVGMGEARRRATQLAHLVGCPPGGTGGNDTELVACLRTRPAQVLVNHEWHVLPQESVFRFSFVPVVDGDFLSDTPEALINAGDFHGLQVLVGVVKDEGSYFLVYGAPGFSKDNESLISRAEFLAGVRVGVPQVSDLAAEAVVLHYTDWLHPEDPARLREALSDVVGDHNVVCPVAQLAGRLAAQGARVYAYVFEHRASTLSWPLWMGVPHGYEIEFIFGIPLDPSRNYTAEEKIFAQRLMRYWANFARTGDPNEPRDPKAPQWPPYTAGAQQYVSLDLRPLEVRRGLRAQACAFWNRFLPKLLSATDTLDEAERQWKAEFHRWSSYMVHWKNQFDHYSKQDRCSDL

Row | Compound | IC50 (Cholinesterase) [µM] | IC50 (Acetylcholinesterase [1]; read-out: IC50) [µM] | inhibition [4] | Activity (Cannabinoid receptor 1 [9]) | Activity (Cannabinoid receptor 2 [10]) | EC50 (Cannabinoid receptor 1 [9]) [µM] | Ki (Cannabinoid receptor 1 [9]) [µM] | Activity (Cannabinoid receptor 1 [12]) [%] | EC50 (Cannabinoid receptor 2 [10]) [µM] | Ki (Cannabinoid receptor 2 [10]) [µM] | Activity (Cannabinoid receptor 2 [13]) [%] | IC50 (Acetylcholinesterase [1]) | other results
1 | CNC(=O)Oc1cccc(CN(C)CCCCCCCOc2ccc(-c3oc4ccccc4c3C(=O)c3ccc(C)cc3)cc2)c1 | 0.88 | 0.34 |  |  |  |  |  |  |  |  |  |  | inhibition (Acetylcholinesterase [2]): Active; Ratio IC50 (Acetylcholinesterase [3]): 1
2 | CN(CCCCCOc1ccc(-c2cc3ccccc3o2)cc1)Cc1ccccc1 | 6.6 | 215 | Active |  |  |  |  |  |  |  |  |  | 
3 | CN(CCCCCCCOc1cccc(-c2oc3ccccc3c2C(=O)c2ccccc2)c1)Cc1ccccc1 | 2.88 | 0.24 | 35% | inactive | inactive |  |  |  |  |  |  |  | inhibition at 30 µM (SH-SY5Y [5]): 48.4%; inhibition (SH-SY5Y [6]): Dose-dependent effect; inhibition [7]: Active; inhibition (SH-SY5Y [8]): Active
4 | CN(CCCCCCCOc1ccc(-c2oc3ccccc3c2C(=O)c2ccccc2)cc1)Cc1ccccc1 |  |  | 47% |  |  | 0.79 | 0.32 | 8.72 | > 10 | > 10 | 47.3 |  | IC50 [11]: 12.5 µM; inhibition at 30 µM (SH-SY5Y [5]): 58.2%; inhibition [7]: Active; inhibition (SH-SY5Y [8]): Active
5 | Cc1cccc(C(=O)c2c(-c3cccc(OCCCCCCCN(C)Cc4ccccc4)c3)oc3ccccc23)c1 | 0.4 | 102 | 48% | inactive | inactive |  |  |  |  |  |  |  | inhibition at 30 µM (SH-SY5Y [5]): 46.2%; inhibition (SH-SY5Y [6]): Dose-dependent effect; inhibition [7]: Active; inhibition (SH-SY5Y [8]): Active
6 | CN(CCCOc1ccc(-c2cc3ccccc3o2)cc1)Cc1ccccc1 | 136 |  | Active |  |  |  |  |  |  |  |  | Not Active | 
7 | CN(CCCCCCCCCOc1ccc(-c2cc3ccccc3o2)cc1)Cc1ccccc1 | 55.6 |  |  |  |  |  |  |  |  |  |  | Not Active | IC50 [11]: 5.5 µM
8 | CN(CCCCCCCOc1ccc(-c2oc3ccccc3c2C(=O)c2cccc3ccccc23)cc1)Cc1ccccc1 | 60.1 | 101 | 48% |  |  | > 10 | > 10 | 13.8 | > 10 | > 10 | 8.9 |  | 
9 | COc1ccccc1C(=O)c1c(-c2cccc(OCCCCCCCN(C)Cc3ccccc3)c2)oc2ccccc12 | 1.97 |  |  | inactive | inactive |  |  |  |  |  |  | Not Active | 
10 | CN(CCCCCCCOc1ccc(-c2oc3ccccc3c2C(=O)c2ccc(-c3ccccc3)cc2)cc1)Cc1ccccc1 | 88.9 |  |  |  |  | 7.74 | 3.12 |  | 7.06 | 1.79 |  | Not Active | Activity (Cannabinoid receptor 1 [14]): 80%; Activity (Cannabinoid receptor 2 [15]): 86%
11 | CN(CCCCCCCOc1cccc(-c2cc3ccccc3o2)c1)Cc1ccccc1 | 3 |  | 81% |  |  |  |  |  |  |  |  | Not Active | IC50 [11]: 3.9 µM; Ratio IC50 [16]: 2.5
12 | COc1cc(/C=C/C(=O)CC(=O)/C=C/c2ccc(O)c(OC)c2)ccc1O [CURCUMIN] |  |  |  |  |  |  |  |  |  |  |  |  | IC50 [11]: 10 µM
13 | CCN(CC)Cc1cccc(C(=O)c2c(-c3ccc(OCCCCCCCN(C)Cc4ccccc4)cc3)oc3ccccc23)c1 | 3.18 | 53 | Active |  |  | > 10 | > 10 | 29.8 | > 10 | > 10 | 47.3 |  | 
14 | COc1cccc(C(=O)c2c(-c3cccc(OCCCCCCCN(C)Cc4ccccc4)c3)oc3ccccc23)c1 | 1.37 |  |  | inactive | inactive |  |  |  |  |  |  | Not Active | 
15 | CN(CCCCCCCOc1ccc(-c2cc3ccccc3o2)cc1)Cc1ccccc1 |  |  |  |  |  | 6.95 | 2.8 | 57.8 | > 10 | > 10 | 21.8 |  | 
16 | COc1cc(OC)cc(C(=O)c2c(-c3cccc(OCCCCCCCN(C)Cc4ccccc4)c3)oc3ccccc23)c1 | 0.048 |  |  | inactive | inactive |  |  |  |  |  |  | Not Active | 
17 | CCN(CC)CCOc1cccc(C(=O)c2c(-c3ccc(OCCCCCCCN(C)Cc4ccccc4)cc3)oc3ccccc23)c1 | 1.81 | 37.1 | Active |  |  | 6.38 | 2.57 | 76.5 | 2.71 | 0.69 | 77.9 |  | 
18 | CCN(CC)CCOc1ccc(C(=O)c2c(-c3ccc(OCCCCCCCN(C)Cc4ccccc4)cc3)oc3ccccc23)cc1 | 23 | 78 | Active |  |  | > 10 | > 10 | 35.2 | 4.65 | 1.18 | 92 |  | 
19 | COc1ccc(C(=O)c2c(-c3cccc(OCCCCCCCN(C)Cc4ccccc4)c3)oc3ccccc23)cc1OC | 2.51 |  |  | inactive | inactive |  |  |  |  |  |  | Not Active | 
20 | CN(CCCCCCCOc1ccc(-c2oc3ccccc3c2C(=O)c2ccc(OCCN3CCOCC3)cc2)cc1)Cc1ccccc1 | 21 | 39 | Active |  |  | 1.37 | 0.55 | 83.1 | 2.27 | 0.58 | 70.6 |  | 
21 | Cc1ccc(C(=O)c2c(-c3cccc(OCCCCCCCN(C)Cc4ccccc4)c3)oc3ccccc23)cc1 | 43.9 |  |  | inactive | inactive |  |  |  |  |  |  | Not Active | 
22 | CCN(CC)Cc1ccc(C(=O)c2c(-c3ccc(OCCCCCCCN(C)Cc4ccccc4)cc3)oc3ccccc23)cc1 | 9.42 | 100 | Active |  |  | > 10 | > 10 | 47.7 | 4.4 | 1.12 | 65.2 |  | 
23 | CN(CCCCCCCOc1ccc(-c2oc3ccccc3c2C(=O)c2ccc3ccccc3c2)cc1)Cc1ccccc1 | 89.1 |  |  |  |  | > 10 | > 10 | 35.1 | > 10 | > 10 | 6.87 | Not Active | 
24 | COc1cccc(C(=O)c2c(-c3cccc(OCCCCCCCN(C)Cc4ccccc4)c3)oc3ccccc23)c1OC | 3.01 |  |  | inactive | inactive |  |  |  |  |  |  | Not Active | 
25 | CN(CCCCCCCCOc1ccc(-c2cc3ccccc3o2)cc1)Cc1ccccc1 | 7.47 |  | Active |  |  |  |  |  |  |  |  | Not Active | 
